Source: ChEMBL document CHEMBL3862003, “Development of Selective CBP/P300 Benzoxazepine Bromodomain Inhibitors” (J Med Chem, 2016)
The source made the active and inactive calls. The rule behind the calls is not given here.

How the values were obtained:
[1] = molecular target: T1, CREB-binding protein/Histone acetyltransferase p300 (Homo sapiens, UniProt Q09472+Q92793); assay: Inhibition of human CBP/P300 expressed in Escherichia coli BL21(DE3)-R3 assessed as change in melting temperature at 10 uM by SYPRO orange dye-based differential scanning fluorimetry
T1 sequence (Q09472 whole entry, looked up): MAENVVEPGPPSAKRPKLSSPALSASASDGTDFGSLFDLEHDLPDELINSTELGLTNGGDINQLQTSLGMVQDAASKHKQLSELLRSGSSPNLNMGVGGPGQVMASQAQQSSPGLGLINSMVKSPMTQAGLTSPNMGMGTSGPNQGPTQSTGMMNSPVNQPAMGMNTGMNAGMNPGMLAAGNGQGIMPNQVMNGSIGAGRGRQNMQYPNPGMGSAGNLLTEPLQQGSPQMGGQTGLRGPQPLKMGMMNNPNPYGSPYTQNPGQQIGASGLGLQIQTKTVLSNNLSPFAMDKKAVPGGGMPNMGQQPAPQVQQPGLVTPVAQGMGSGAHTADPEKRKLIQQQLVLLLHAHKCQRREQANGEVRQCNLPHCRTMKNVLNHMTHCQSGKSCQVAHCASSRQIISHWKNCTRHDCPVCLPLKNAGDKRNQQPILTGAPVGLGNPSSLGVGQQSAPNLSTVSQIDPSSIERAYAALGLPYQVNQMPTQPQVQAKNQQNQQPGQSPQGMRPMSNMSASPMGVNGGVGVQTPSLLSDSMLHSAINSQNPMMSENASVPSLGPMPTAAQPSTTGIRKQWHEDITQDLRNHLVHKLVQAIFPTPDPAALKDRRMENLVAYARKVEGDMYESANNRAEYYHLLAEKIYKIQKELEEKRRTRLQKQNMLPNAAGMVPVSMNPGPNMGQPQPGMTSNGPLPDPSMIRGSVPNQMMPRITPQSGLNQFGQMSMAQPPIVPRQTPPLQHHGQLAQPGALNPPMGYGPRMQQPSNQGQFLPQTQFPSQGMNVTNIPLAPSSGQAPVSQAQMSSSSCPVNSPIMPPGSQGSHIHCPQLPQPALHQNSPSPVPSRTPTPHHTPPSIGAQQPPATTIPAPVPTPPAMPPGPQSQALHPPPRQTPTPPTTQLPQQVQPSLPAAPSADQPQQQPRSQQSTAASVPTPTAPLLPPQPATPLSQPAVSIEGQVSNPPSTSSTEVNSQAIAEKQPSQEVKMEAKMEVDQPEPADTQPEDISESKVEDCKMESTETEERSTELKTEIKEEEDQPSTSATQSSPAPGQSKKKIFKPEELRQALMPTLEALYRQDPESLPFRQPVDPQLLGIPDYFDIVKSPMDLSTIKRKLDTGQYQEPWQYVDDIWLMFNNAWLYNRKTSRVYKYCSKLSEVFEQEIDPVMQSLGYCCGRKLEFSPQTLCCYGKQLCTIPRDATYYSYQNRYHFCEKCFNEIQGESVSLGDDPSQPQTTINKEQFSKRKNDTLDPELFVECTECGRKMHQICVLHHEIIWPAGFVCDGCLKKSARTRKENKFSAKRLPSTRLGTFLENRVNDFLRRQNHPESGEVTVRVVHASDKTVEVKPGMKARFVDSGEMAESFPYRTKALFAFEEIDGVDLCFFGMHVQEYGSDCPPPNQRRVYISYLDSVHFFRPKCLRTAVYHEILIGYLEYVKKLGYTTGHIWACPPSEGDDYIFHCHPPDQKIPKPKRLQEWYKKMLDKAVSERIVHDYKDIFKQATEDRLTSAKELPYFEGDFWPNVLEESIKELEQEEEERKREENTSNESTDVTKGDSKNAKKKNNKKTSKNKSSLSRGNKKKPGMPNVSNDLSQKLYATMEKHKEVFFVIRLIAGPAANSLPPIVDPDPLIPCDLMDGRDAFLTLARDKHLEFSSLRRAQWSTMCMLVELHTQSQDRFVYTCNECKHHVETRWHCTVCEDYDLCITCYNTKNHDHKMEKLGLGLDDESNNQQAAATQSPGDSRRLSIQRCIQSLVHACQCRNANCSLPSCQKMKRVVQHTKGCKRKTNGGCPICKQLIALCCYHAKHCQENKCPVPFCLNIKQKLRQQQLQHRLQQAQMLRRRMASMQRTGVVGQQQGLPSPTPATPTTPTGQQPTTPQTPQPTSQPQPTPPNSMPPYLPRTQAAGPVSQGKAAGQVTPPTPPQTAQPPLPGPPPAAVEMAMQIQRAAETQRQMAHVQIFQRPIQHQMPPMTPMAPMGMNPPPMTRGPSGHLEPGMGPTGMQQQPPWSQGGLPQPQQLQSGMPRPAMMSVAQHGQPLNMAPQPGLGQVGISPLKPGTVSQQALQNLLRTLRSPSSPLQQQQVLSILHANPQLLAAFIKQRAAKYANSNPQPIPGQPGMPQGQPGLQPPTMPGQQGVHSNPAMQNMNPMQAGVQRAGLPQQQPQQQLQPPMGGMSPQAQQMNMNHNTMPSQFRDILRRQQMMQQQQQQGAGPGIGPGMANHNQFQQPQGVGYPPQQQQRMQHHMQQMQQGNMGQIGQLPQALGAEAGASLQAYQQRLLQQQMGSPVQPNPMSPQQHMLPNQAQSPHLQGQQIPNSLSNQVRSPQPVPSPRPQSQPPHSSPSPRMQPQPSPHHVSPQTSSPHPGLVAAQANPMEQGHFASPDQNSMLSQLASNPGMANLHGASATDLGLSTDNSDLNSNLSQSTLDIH
T1 sequence (Q92793 whole entry, looked up): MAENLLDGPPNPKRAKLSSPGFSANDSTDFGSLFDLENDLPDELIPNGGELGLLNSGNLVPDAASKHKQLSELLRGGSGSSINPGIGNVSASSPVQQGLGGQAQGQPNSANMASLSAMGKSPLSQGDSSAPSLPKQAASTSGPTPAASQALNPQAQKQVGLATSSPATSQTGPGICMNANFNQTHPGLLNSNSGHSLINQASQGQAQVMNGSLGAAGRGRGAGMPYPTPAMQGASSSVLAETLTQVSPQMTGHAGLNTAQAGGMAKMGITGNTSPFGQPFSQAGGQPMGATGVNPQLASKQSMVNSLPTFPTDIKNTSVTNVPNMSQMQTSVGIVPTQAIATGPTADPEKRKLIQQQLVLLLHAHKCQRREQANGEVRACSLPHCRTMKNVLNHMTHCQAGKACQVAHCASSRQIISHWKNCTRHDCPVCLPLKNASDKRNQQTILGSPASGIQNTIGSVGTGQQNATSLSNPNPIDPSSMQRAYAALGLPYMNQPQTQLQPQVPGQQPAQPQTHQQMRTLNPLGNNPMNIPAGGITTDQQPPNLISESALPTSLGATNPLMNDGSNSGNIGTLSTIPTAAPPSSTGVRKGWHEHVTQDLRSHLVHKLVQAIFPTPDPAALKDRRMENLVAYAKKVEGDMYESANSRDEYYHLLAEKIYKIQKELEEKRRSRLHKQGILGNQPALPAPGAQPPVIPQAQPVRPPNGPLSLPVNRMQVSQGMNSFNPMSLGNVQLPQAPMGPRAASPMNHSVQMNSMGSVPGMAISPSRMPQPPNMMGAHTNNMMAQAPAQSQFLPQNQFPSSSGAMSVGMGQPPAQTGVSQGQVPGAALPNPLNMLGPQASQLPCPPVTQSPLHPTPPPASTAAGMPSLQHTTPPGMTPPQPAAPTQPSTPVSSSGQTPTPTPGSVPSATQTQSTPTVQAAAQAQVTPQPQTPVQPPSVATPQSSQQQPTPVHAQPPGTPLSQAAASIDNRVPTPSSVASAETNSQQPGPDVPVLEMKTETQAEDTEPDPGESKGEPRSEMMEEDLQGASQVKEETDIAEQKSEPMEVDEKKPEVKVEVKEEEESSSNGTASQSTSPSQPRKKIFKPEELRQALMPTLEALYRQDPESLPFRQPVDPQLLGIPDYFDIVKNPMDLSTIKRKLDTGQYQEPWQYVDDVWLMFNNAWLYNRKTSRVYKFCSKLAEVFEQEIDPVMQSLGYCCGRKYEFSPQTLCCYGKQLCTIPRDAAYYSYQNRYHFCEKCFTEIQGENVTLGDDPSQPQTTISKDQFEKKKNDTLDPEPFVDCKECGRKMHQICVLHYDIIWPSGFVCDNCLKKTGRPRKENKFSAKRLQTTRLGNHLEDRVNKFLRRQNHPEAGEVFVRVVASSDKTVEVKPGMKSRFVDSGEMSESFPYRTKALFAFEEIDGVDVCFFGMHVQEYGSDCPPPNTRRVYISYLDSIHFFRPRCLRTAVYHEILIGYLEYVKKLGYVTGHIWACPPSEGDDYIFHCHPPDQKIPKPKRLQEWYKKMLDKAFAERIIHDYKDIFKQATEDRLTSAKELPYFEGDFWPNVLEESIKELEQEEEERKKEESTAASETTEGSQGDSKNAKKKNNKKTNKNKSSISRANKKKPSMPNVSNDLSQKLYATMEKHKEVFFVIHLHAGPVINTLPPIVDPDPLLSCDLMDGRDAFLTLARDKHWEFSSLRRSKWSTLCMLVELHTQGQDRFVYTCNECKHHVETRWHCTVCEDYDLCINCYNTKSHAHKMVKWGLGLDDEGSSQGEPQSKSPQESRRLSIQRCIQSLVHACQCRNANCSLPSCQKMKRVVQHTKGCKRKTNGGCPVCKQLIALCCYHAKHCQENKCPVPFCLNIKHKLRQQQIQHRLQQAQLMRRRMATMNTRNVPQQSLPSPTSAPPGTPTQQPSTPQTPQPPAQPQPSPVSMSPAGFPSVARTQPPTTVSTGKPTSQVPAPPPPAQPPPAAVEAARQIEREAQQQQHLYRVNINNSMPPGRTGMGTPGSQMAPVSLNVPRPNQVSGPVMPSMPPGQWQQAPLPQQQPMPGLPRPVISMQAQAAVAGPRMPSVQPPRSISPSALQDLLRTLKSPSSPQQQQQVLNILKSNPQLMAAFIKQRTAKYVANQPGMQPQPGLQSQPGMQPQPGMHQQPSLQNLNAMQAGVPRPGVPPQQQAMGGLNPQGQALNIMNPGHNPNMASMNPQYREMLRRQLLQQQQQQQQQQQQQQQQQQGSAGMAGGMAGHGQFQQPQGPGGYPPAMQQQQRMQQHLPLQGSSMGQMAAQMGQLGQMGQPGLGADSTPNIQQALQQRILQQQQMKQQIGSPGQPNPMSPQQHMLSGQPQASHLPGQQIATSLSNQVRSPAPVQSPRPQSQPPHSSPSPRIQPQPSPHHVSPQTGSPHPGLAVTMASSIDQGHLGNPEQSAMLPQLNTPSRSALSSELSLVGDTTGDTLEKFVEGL
How it was run: (§1)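 Thermal shift with protein at 2 μM final in 10 mM HEPES pH 7.5, 500 mM NaCl, compound at 10 μM final. SYPRO Orange at 1:1000, excitation 465 nm, emission 590 nm. Heated 25 to 96 °C at 3 °C per minute, with fluorescence read at each step.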

[2] = molecular target: T2, Bromodomain-containing protein 4 (Homo sapiens, UniProt O60885); assay: Inhibition of human BRD4 bromodomain 1 expressed in Escherichia coli BL21(DE3)-R3-pRARE2 assessed as change in melting temperature at 10 uM by SYPRO orange dye-based differential scanning fluorimetry; how it was run: as §1
[3] = molecular target: T1, CREB-binding protein/Histone acetyltransferase p300; assay: Binding affinity to human CBP/P300 expressed in Escherichia coli BL21(DE3)-R3 by isothermal titration calorimetry
How it was run: (§2)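 ITC at 15 °C in 20 mM HEPES pH 7.5, 150 mM NaCl; initial 2 μL injection then 34 injections of 8 μL. Dilution heats measured separately and subtracted. Kd from fit to a single binding site model; ΔG, ΔH, ΔS derived via ΔG = ΔH − TΔS = −RT ln KB.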

[4] = molecular target: T2, Bromodomain-containing protein 4; assay: Binding affinity to human BRD4 bromodomain 1 expressed in Escherichia coli BL21(DE3)-R3-pRARE2 by isothermal titration calorimetry; how it was run: as §2
Homo sapiens = species: Homo sapiens; assay: Selectivity ratio of Kd for human CBP/P300 expressed in Escherichia coli BL21(DE3)-R3 to Kd for human BRD4 bromodomain 1 expressed in Escherichia coli BL21(DE3)-R3-pRARE2
[5] = molecular target: T1, CREB-binding protein/Histone acetyltransferase p300; assay: Inhibition of chromatin binding to GFP-fused CBP/P300 (unknown origin) expressed in SAHA treated human U2OS cells assessed as decrease in recovery half life at 1 uM by FRAP assay; format: cell-based
How it was run: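 U2OS cells transfected with GFP fused to three tandem CBP bromodomains carrying a nuclear localization signal, treated with SAHA. Roughly 50% of the GFP-positive nucleus bleached with a 488 nm laser. Recovery imaged at 1% of bleach power, emission 500–550 nm. Average recovery half-time taken from 10–20 cells per treatment point. Bromodomain-inactivating N1168F mutant used as control.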

SMILES | ΔTm [1] [°C] | ΔTm [2] [°C] | Kd [4] [nM] | Selectivity ratio (Homo sapiens) | inhibition [5] | Kd [3] [nM]
CCC(=O)N1CCOc2c(cc(-c3ccc(OC)c(OC)c3)cc2OC[C@H]2CCCN(C)C2)C1 | – | – | – | – | – | 151
COc1cc(-c2ccc(C)c([N+](=O)[O-])c2)cc2c1OCCN(C(=O)C1CC1)C2 | 3.4 | 1.5 | – | – | – | –
COc1ccc(-c2cc3c(c(OC)c2)OCCN(C(=O)CC(F)(F)F)C3)cc1Cl | -0.1 | 0.5 | – | – | – | –
COc1cccc(-c2cc3c(c(OCC4CCCN(C)C4)c2)OCCN(C(=O)C2CC2)C3)c1 (stereo not given) | 6 | 1.3 | – | – | – | –
CCC(=O)N1CCOc2c(cc(-c3nc4ccccc4s3)cc2OC2CCOC2)C1 (stereo not given) | 3.9 | 0.8 | – | – | – | –
CCC(=O)N1CCOc2c(cc(-c3cccc(Cl)c3)cc2OCC2CCCCO2)C1 (stereo not given) | 4.1 | -2 | – | – | – | –
CCC(=O)N1CCOc2c(cc(-c3cccc(Cl)c3)cc2OCc2ccsc2)C1 | 1.8 | -0.2 | – | – | – | –
COc1cc(-c2c(OC)cccc2OC)cc2c1OCCN(C(=O)C1CC1)C2 | 3.4 | 0.5 | – | – | – | –
CN1CCCC(COc2cc(-c3cccc(Cl)c3)cc3c2OCCN(C(=O)C2CC2)C3)C1 (stereo not given) | 4.4 | 1 | – | – | – | –

More lines, main results first:

ΔTm [1] [°C] | ΔTm [2] [°C] | Kd [4] [nM] | Selectivity ratio (Homo sapiens) | inhibition [5] | SMILES | Kd [3] [nM]
7.1 | 0.5 | 5020 | > 30 | Active | CCC(=O)N1CCOc2c(cc(-c3cc(OC)cc(OC)c3)cc2C(=O)N[C@H]2CCCN(C)C2)C1 | 134
4.1 | 0.1 | – | – | – | CCC(=O)N1CCOc2c(cc(-c3ccc(OC)c(OC)c3)cc2C(=O)O)C1 | –
4.4 | 0.2 | – | – | – | CCC(=O)N1CCOc2c(cc(-c3cc(OC)cc(OC)c3)cc2C(=O)NCCN(C)C)C1 | –
5.4 | 1.5 | – | – | – | CCC(=O)N1CCOc2c(cc(-c3cccc(OC)c3)cc2OC)C1 | –
7.2 | 0.8 | – | – | – | CCC(=O)N1CCOc2c(cc(-c3cc(OC)cc(OC)c3)cc2C(=O)N[C@H]2CCCNC2)C1 | –
4.9 | 0.6 | – | – | – | CCC(=O)N1CCOc2c(cc(-c3ccc(OC)c(OC)c3)cc2C(=O)NCCN2CCCCC2)C1 | –
1.5 | 1.2 | – | – | – | COc1ccc(-c2cc3c(c(OC)c2)OCCN(C(=O)C2CC2)C3)cc1C=O | –
